From PubChem BioAssay AID504623 (Broad Institute, 2011) come the findings set out here.

Records with an inconclusive call do not appear. Active and inactive are the calls of the source.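 The calls were made as follows: active = mean replicate inhibition of at least 25% with at least 60% of replicates reaching that level; inconclusive = only one of the two criteria is met; inactive = neither criterion met.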

This assay relates to SUM159 tumorsphere formation, imaging count, 8-9 days. As to the kind of experiment: inhibition of SUM159 tumorsphere formation, late-stage follow-up, orthogonal assay for breast cancer stem cell project, imaging, SUM159 cells, single point, dry powder (AID 504623). Conditions: at 25 µM; active compounds read high. In a few lines: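 Times: 8-day incubation, 37 °C; material: SUM159 cells forming tumorspheres in methylcellulose suspension; amount: 1000 SUM159 cells per well; doses: single point, 200 nL compound pinned into medium per well; signal: Brightfield imaging at 2x, 9 sites/well; buffer or medium: culture medium containing 0.5% methylcellulose; format: Low-attachment wells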
On to `Cc1csc(NC(=O)c2ccc(COc3cccc(OC(F)(F)F)c3)o2)n1`, for which the inhibition was 22.2% (inactive). Regarding `Cc1csc(NC(=O)c2ccc(COc3cccc(C#N)c3)o2)n1`, the inhibition is 44.2%. As for `O=C(COc1c(Cl)cc(Cl)cc1Cl)N/N=C/c1ccc[nH]1`, the figure is -7.47% (inactive).

On to `Cc1csc(NC(=O)c2ccc(COc3ccccc3F)o2)n1`, for which the inhibition is 4.83% (inactive). The result for `Cc1csc(NC(=O)c2ccc(COc3ccccc3)o2)n1` reads 21.4% (inactive). The result for `O=C(/C=C/c1ccc(-c2ccccc2)cc1)NC1=NCCS1` reads 4.08% (inactive). As for `CC(C)c1ccc(/C=C/C(=O)Nc2ccccc2)cc1`, the figure is 62.4%; as for `CC(C)(C)c1ccc(C2CC2C(=O)N/N=C/c2ccc[nH]2)cc1` (centres undefined), 62.8%. Consider `CC(C)(C)c1ccc2c(c1)OC(C(=O)N/N=C/c1ccc[nH]1)CO2` (centres undefined), for which the inhibition was 34.1%.

Take `COc1cccc(OCc2ccc(C(=O)Nc3nc(C)cs3)o2)c1`: the inhibition was -6.02% (inactive). The result for `Cc1cc(Cl)ccc1OCC(=O)N/N=C/c1ccc[nH]1` reads 3.98% (inactive); that for `Cc1csc(NC(=O)c2ccc(COc3cccc(Cl)c3)o2)n1`, 19.5% (inactive). As for `CC(C)c1ccc(/C=C/C(=O)NC2=NCCS2)cc1`, the figure is 10.4% (inactive); as for `O=C(COc1ccc(Cl)cc1Cl)N/N=C/c1ccc[nH]1`, -22.3% (inactive).

The term inhibition denotes the drop in the measured response relative to a control, in per cent.
